Data from ChEMBL document CHEMBL1926618, “Homosecoiridoids from the flower buds of Lonicera japonica” (2011).
Active and inactive are the calls of the source. No cut-off for these calls is given here.

What was measured:
[1] = molecular target: Signal transducer and activator of transcription 3 (Homo sapiens) (UniProt P40763); test: Inhibition of STAT-3 activity in HELF cells at 10 uM; assay type: cell-based
Outline: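 HELF cells grown in DMEM with 10% FCS under humidified 5% CO2, transfected with pSTAT-3-TA-luc firefly luciferase reporter plasmid by lipofectamine 2000. After 24 h, treated in 5% FBS with compound or DMSO for 24 h. Luciferase activity read in cell lysates by luminometer; activity expressed relative to DMSO-treated transfected cells set at 100%.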

[2] = Antiinflammatory activity in rat polymorphonuclear leukocytes assessed as inhibition of platelet-activating factor-induced glucuronidase release at 10 uM preincubated for 15 mins before challenge by spectrophotometry; assay type: functional
A549 = test: Cytotoxicity against human A549 cells at 10 uM after 96 hrs by MTT assay; assay type: functional, cell-based
BGC-823 = test: Cytotoxicity against human BGC823 cells at 10 uM after 96 hrs by MTT assay; assay type: functional, cell-based
MCF7 = test: Cytotoxicity against human MCF7 cells at 10 uM after 96 hrs by MTT assay; assay type: functional, cell-based
Bel-7402 = test: Cytotoxicity against human Bel7402 cells at 10 uM after 96 hrs by MTT assay; assay type: functional, cell-based
KETR3 = test: Cytotoxicity against human Ketr3 cells at 10 uM after 96 hrs by MTT assay; assay type: functional, cell-based
HCT-8 = test: Cytotoxicity against human HCT8 cells at 10 uM after 96 hrs by MTT assay; assay type: functional, cell-based
PC-12 = test: Neuroprotective activity against glutamate-induced neurotoxicity in rat PC12 cells at 10 uM preincubated for 24 hrs prior challenge measured after 24 hrs by MTT assay; assay type: functional, cell-based
Liver microsomes = test: Antioxidant activity against Fe2+-cystine induced lipid peroxidation in rat liver microsomes at 10 uM; assay type: functional; conditions: Microsome
[3] = molecular target: T1, Tyrosine-protein phosphatase non-receptor type 1 (Homo sapiens) (UniProt P18031); test: Inhibition of GST-tagged human PTP1B PTPase activity using p-NPP as substrate at 10 uM after 10 mins by spectrophotometry
T1 sequence (whole entry): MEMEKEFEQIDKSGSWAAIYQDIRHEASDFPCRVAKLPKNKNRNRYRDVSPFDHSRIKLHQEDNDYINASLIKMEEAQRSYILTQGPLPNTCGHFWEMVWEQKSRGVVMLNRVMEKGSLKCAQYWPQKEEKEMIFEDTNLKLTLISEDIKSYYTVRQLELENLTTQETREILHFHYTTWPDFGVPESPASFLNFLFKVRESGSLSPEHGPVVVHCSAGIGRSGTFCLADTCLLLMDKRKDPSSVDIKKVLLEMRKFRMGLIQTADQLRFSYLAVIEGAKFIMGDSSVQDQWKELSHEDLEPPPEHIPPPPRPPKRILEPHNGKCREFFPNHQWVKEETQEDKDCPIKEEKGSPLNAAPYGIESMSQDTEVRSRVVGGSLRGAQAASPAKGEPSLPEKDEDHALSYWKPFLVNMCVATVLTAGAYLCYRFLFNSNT

[4] = system: Human immunodeficiency virus 1; test: Antiviral activity against HIV1 infected in 293T cells at 10 uM pretreated for 15 mins prior infection measured after 48 hrs by luciferase reporter gene assay; assay type: functional, organism-based

Signal transducer and activator of transcription 3 (Homo sapiens), sequence (P40763 whole entry): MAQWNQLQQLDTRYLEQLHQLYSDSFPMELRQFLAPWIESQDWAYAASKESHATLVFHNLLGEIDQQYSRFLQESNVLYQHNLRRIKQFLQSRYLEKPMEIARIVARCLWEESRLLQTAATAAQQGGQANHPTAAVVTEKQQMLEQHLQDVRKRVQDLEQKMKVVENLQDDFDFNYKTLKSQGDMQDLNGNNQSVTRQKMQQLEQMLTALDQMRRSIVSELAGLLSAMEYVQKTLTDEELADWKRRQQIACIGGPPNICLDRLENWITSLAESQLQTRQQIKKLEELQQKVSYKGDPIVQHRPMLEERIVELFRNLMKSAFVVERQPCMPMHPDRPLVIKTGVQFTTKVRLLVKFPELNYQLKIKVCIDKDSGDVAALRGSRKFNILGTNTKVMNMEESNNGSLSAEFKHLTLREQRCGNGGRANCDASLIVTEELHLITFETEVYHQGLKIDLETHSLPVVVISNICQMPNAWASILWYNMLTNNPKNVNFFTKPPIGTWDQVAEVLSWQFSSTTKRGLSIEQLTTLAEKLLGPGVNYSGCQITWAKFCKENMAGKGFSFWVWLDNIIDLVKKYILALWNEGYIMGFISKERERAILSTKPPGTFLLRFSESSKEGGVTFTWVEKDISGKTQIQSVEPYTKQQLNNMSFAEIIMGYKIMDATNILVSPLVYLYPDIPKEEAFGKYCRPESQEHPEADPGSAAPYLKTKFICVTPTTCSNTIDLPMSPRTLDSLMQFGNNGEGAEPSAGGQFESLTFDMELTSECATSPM

With C=C[C@H]1[C@H](O[C@@H]2O[C@H](CO)[C@@H](O)[C@H](O)[C@H]2O)OC=C2C(=O)O[C@H](/C(=C(/O)C(=O)O)c3ccccc3)C[C@@H]21 [LONIPHENYRUVIRIDOSIDE C] the inhibition [1] was 30.9%, the inhibition at 10 µM [2] was under 30% and the Activity (A549) was “inactive”. For the same compound, the Activity (BGC-823) was “inactive”, the Activity (MCF7) was “inactive” and the Activity (Bel-7402) was “inactive”. For the same compound, the Activity (KETR3) was “inactive”, the Activity (HCT-8) was “inactive” and the Activity (PC-12) was “inactive”. For the same compound, the Activity (Liver microsomes) was “inactive”, the inhibition [3] was “inactive” and the Activity [4] was “inactive”.
